Activity calls are given as the source filed them. The calls are words filed in the database; no cut-off is given here.
Key:
SH-SY5Y [1] = test: Cytotoxicity against human SH-SY5Y cells assessed as reduction in cell viability at 1 to 50 uM incubated for 24 hrs by MTT assay; type: cell-based
Outline: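 Differentiated human SH-SY5Y neuroblastoma cells were exposed in culture medium to 1, 10 and 50 μM for 24 h. Viability was read as metabolic activity by MTT reduction. Untreated cells served as control, and results are mean % of untreated controls ± SEM (n = 4).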

[2] = molecular target: Cholinesterase (Equus caballus) (UniProt P81908); test: Inhibition of equine serum BChE using butyrylthiocholine iodide as substrate at 50 uM incubated for 5 mins followed by substrate addition measured for 5 mins by Ellman's method
Cholinesterase (Equus caballus), sequence (P81908 whole entry): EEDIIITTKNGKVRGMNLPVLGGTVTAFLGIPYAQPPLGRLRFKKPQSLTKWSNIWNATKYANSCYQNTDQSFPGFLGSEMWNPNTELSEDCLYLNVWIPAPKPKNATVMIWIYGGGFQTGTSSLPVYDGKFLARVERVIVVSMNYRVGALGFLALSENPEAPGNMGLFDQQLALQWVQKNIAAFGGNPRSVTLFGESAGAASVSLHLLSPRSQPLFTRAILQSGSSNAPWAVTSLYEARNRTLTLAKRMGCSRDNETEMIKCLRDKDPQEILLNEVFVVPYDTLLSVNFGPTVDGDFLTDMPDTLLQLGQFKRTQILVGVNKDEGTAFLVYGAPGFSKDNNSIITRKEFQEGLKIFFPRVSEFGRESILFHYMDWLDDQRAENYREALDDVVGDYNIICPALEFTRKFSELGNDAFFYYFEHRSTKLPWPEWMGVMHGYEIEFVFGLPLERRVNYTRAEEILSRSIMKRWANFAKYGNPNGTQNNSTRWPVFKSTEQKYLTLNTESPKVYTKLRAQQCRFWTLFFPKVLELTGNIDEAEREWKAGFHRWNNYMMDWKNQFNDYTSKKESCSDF
Outline: (§1)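 Ellman's colorimetric method. AChE came from Electrophorus electricus and BChE from equine serum. Compounds were tested up to 50 μM, the highest concentration.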

HepG2 = test: Cytotoxicity against human HepG2 cells assessed as reduction in cell viability at 1 to 50 uM incubated for 24 hrs by resazurin dye based fluorescence assay; conditions: hepg2, 24 h
Outline: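 HepG2 hepatocellular carcinoma cells were exposed in culture medium to 1, 10 and 50 μM. Viability was measured as metabolic activity by resazurin reduction. Results are mean % of untreated control cells ± SEM (n = 4).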

[3] = molecular target: Acetylcholinesterase (Electrophorus electricus) (UniProt O42275); test: Inhibition of electric eel AChE using acetylthiocholine iodide as substrate at 50 uM incubated for 5 mins followed by substrate addition measured for 5 mins by Ellman's method; outline: as §1
Acetylcholinesterase (Electrophorus electricus), sequence (O42275 24-633 limits assumed): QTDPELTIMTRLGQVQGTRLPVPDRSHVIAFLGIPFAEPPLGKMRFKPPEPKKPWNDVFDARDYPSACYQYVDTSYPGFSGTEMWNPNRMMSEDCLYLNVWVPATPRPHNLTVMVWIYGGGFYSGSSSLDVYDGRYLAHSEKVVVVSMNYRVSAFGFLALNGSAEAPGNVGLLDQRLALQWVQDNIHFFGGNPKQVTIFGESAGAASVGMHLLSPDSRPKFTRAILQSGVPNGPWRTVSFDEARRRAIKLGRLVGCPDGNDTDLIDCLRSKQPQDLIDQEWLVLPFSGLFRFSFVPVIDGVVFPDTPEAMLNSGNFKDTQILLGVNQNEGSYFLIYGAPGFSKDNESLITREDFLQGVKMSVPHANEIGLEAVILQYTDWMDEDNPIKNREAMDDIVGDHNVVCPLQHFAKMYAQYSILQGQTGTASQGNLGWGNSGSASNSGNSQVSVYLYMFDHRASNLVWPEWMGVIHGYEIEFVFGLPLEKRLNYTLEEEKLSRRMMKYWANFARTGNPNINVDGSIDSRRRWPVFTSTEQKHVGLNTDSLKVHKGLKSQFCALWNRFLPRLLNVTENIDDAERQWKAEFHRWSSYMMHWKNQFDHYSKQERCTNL

SH-SY5Y [4] = test: Neuroprotective activity against t-BHP-induced oxidative stress in human SH-SY5Y cells assessed as metabolic stability at 10 to 100 uM incubated for 24 hrs by resazurin dye based fluorescence assay relative to control; type: functional
Outline: (§2)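 Differentiated SH-SY5Y cells were given test compounds at 10, 50 and 100 μM. Two protocols were used: 24 h compound pre-incubation then stressor, or stressor first then 24 h compound. Stressors were H2O2 1 mM, t-BHP 200 μM, ROT/AA 1 μM or DOX 1 μM, each for 4 h. Resazurin reduction was read as % of untreated control, four independent experiments, one-way ANOVA.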

[5] = molecular target: Acetylcholinesterase (Electrophorus electricus) (UniProt O42275); test: Noncompetitive inhibition of electric eel AChE assessed as effect on Km of substrate at 5 to 20 uM using acetylthiocholine iodide as substrate incubated for 5 mins followed by substrate addition measured for 5 mins by double reciprocal Lineweaver-Burk plot analysis
Acetylcholinesterase = Acetylcholinesterase (Electrophorus electricus, UniProt O42275); test: Inhibition of electric eel AChE assessed as inhibition constant using acetylthiocholine iodide as substrate pretreated for 5 mins followed by substrate addition measured for 5 mins by Dixon plot analysis
Acetylcholinesterase, sequence (O42275 whole entry): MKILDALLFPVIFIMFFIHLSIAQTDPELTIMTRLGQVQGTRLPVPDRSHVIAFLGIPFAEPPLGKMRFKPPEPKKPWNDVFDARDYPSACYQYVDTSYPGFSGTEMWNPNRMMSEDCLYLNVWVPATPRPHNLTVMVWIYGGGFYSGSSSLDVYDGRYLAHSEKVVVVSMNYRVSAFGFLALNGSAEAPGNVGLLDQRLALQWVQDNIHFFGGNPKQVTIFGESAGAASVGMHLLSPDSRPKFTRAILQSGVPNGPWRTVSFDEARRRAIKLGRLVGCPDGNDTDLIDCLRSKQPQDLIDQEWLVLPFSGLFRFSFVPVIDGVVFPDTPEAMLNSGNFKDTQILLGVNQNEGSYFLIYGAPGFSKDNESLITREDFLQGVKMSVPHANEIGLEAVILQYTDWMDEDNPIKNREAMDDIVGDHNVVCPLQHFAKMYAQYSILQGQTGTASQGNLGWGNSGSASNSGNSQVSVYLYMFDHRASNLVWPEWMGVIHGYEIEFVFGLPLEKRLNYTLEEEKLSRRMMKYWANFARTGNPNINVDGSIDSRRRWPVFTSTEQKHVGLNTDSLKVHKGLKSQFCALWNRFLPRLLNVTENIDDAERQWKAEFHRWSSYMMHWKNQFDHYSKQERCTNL

[6] = molecular target: Acetylcholinesterase (Electrophorus electricus) (UniProt O42275); test: Noncompetitive inhibition of electric eel AChE assessed as decrease in Vmax for substrate at 5 to 20 uM using acetylthiocholine iodide as substrate incubated for 5 mins followed by substrate addition measured for 5 mins by double reciprocal Lineweaver-Burk plot analysis
SH-SY5Y [7] = test: Neuroprotective activity against t-BHP-induced oxidative stress in human SH-SY5Y cells assessed as metabolic stability incubated for 24 hrs by resazurin dye based fluorescence assay relative to control; type: functional, cell-based; outline: as §2
SH-SY5Y [8] = test: Neuroprotective activity against DOX-induced oxidative stress in human SH-SY5Y cells assessed as metabolic stability at 10 to 100 uM incubated for 24 hrs by resazurin dye based fluorescence assay relative to control; type: functional; outline: as §2
SH-SY5Y [9] = test: Neuroprotective activity against ROT/AA-induced oxidative stress in human SH-SY5Y cells assessed as metabolic stability at 10 to 100 uM incubated for 24 hrs by resazurin dye based fluorescence assay relative to control; type: functional; outline: as §2
SH-SY5Y [10] = test: Neuroprotective activity against H2O2-induced oxidative stress in human SH-SY5Y cells assessed as metabolic stability at 10 to 100 uM incubated for 24 hrs by resazurin dye based fluorescence assay relative to control; type: functional; outline: as §2
[11] = molecular target: Acetylcholinesterase (Electrophorus electricus) (UniProt O42275); test: Mixed inhibition of electric eel AChE assessed as decrease in Km of substrate at 7.5 to 30 uM using acetylthiocholine iodide as substrate incubated for 5 mins followed by substrate addition measured for 5 mins by double reciprocal Lineweaver-Burk plot analysis
[12] = molecular target: Acetylcholinesterase (Electrophorus electricus) (UniProt O42275); test: Mixed inhibition of electric eel AChE assessed as decrease in Vmax of substrate at 7.5 to 30 uM using acetylthiocholine iodide as substrate incubated for 5 mins followed by substrate addition measured for 5 mins by double reciprocal Lineweaver-Burk plot analysis

Row | Structure (SMILES) | Activity (SH-SY5Y [1]) | inhibition [2] | Activity (HepG2) | inhibition [3] | also measured
1 | CC(C)(C)/[N+]([O-])=C/CCCCCNC(=O)c1ccccc1 | Non-Toxic | inactive | Non-Toxic | inactive | 
2 | COc1ccc(C(=O)NCCCCC/C=[N+](\[O-])C(C)(C)C)cc1OC | 107 to 122% | inactive | Non-Toxic |  | Activity (SH-SY5Y [4]): 44.3%; inhibition [5]: Active; Ki (Acetylcholinesterase): 5.2 µM; inhibition [6]: Active; Activity (SH-SY5Y [7]): Dose-dependent effect; Activity (SH-SY5Y [8]): 32.9%; Activity (SH-SY5Y [9]): 20.7%; Activity (SH-SY5Y [10]): 50.3%
3 | COc1cc(C(=O)NCCCCC/C=[N+](\[O-])C(C)(C)C)cc(OC)c1OC | 107 to 122% | inactive | Non-Toxic |  | Activity (SH-SY5Y [4]): inactive; Activity (SH-SY5Y [8]): inactive; Activity (SH-SY5Y [9]): inactive; inhibition [11]: Active; Activity (SH-SY5Y [10]): inactive; inhibition [12]: Active
4 | COc1cc(C(=O)NCCCCCCCCC/C=[N+](\[O-])C(C)(C)C)cc(OC)c1OC | Non-Toxic | inactive | Non-Toxic |  | 
5 | COc1cccc(C(=O)NCCCCC/C=[N+](\[O-])C(C)(C)C)c1 | Non-Toxic | inactive | Non-Toxic |  | 
6 | COc1ccc(C(=O)NCCCCC/C=[N+](\[O-])Cc2ccccc2)cc1 | Non-Toxic | inactive | Non-Toxic | inactive | 
7 | COc1ccc(C(=O)NCCCCCCCCC/C=[N+](\[O-])C(C)(C)C)cc1OC | Non-Toxic | inactive | Non-Toxic |  | 
8 | COc1ccc(C(=O)NCCCCC/C=[N+](\[O-])Cc2ccccc2)cc1OC | Non-Toxic | inactive | Non-Toxic | inactive | 
9 | O=C(NCCCCC/C=[N+](\[O-])Cc1ccccc1)c1ccccc1 | Non-Toxic | inactive | Non-Toxic | inactive | 
10 | COc1cccc(C(=O)NCCCCC/C=[N+](\[O-])Cc2ccccc2)c1 | Non-Toxic | inactive | Non-Toxic | inactive | 
11 | COc1ccc(C(=O)NCCCCC/C=[N+](\[O-])C2CCCCC2)cc1 | Non-Toxic | inactive | Non-Toxic | inactive | 
12 | COc1cc(C(=O)NCCCCC/C=[N+](\[O-])Cc2ccccc2)cc(OC)c1OC | Non-Toxic | inactive | Non-Toxic | inactive | 
13 | COc1ccc(C(=O)NCCCCC/C=[N+](\[O-])C2CCCCC2)cc1OC | Non-Toxic | inactive | Non-Toxic | inactive | 
14 | COc1ccc(C(=O)NCCCCC/C=[N+](\[O-])C(C)(C)C)cc1 | Non-Toxic | inactive | Non-Toxic |  | 
15 | COc1cc(C(=O)NCCCCCCC/C=[N+](\[O-])C(C)(C)C)cc(OC)c1OC | Non-Toxic | inactive | Non-Toxic |  | 
16 | COc1cccc(C(=O)NCCCCC/C=[N+](\[O-])C2CCCCC2)c1 | Non-Toxic | inactive | Non-Toxic | inactive | 
17 | COc1ccc(C(=O)NCCCCCCC/C=[N+](\[O-])C(C)(C)C)cc1OC | Non-Toxic | inactive | Non-Toxic |  | 
18 | COc1cc(C(=O)NCCCCC/C=[N+](\[O-])C2CCCCC2)cc(OC)c1OC | Non-Toxic | inactive | Non-Toxic | inactive | 
19 | O=C(NCCCCC/C=[N+](\[O-])C1CCCCC1)c1ccccc1 | Non-Toxic | inactive | Non-Toxic | inactive | 

— ChEMBL document CHEMBL4393684, “Benzoic acid-derived nitrones: A new class of potential acetylcholinesterase inhibitors and neuroprotective agents” (Eur J Med Chem, 2019)
